Experimental data from ChEMBL document CHEMBL4422628, “Discovery of first-in-class thiazole-based dual FFA1/PPARδ agonists as potential anti-diabetic agents” (Eur J Med Chem, 2019).

molecular target: T1, Free fatty acid receptor 1 (Homo sapiens, UniProt O14842); experiment: Agonist activity at human FFA1 receptor expressed in CHO cells by Fluo 4-AM dye based FLIPR assay; format: cell-based
Outline: (§1)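 hFFA1-expressing CHO cells were loaded for 1 h at 37 °C with buffer containing 2.5 μg/mL Fluo 4-AM, 0.1% fatty acid-free BSA and 2.5 mmol/L probenecid. Compounds were added and calcium flux was read on FLIPR. Activity = (A–B)/(C–B)×100%, where A is the compound response, B the vehicle response and C the 10 μM γ-linolenic acid response.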

T1 sequence (O14842 whole entry): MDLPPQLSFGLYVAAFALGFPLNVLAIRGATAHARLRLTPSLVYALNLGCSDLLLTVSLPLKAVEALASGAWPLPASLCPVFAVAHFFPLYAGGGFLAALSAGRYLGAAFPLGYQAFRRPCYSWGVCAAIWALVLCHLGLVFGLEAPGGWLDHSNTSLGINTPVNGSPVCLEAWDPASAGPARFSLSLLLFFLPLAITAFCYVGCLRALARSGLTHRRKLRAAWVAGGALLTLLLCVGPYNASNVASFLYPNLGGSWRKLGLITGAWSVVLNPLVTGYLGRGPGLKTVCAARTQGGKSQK

`[2H]C([2H])(Cc1ccc(OCc2sc(-c3ccc(F)cc3)nc2C)cc1)C(=O)O` and `[2H]C([2H])(Cc1ccc(OCc2sc(-c3ccc(C(F)(F)F)cc3)nc2C)cc1)C(=O)O` are within 1.5-fold of each other in EC50: 251 nM for the first, 325 nM for the second.

Going from `Cc1cc(OCc2sc(-c3ccc(C(F)(F)F)cc3)nc2C)ccc1OCC(=O)O` to `Cc1ccc(-c2nc(C)c(COc3ccc(OCC(=O)O)c(F)c3)s2)cc1`, the EC50 falls from over 10000 nM to 156 nM.

First: Cc1nc(-c2ccccc2)oc1COc1ccc(OCC(=O)O)c(F)c1
Second: Cc1nc(-c2ccccc2)sc1COc1ccc(OCC(=O)O)c(F)c1
The EC50 of the first is 3.6-fold higher: 1350 nM for the first, 374 nM for the second.

`Cc1cccc(-c2nc(C)c(COc3ccc(OCC(=O)O)c(F)c3)s2)c1` and `Cc1nc(-c2cccc(F)c2)sc1COc1ccc(OCC(=O)O)c(F)c1` are within 1.5-fold of each other in EC50: 247 nM for the first, 185 nM for the second.

`Cc1nc(-c2ccc(C(F)(F)F)cc2)sc1COc1ccc2c(c1)OCC2CC(=O)O` (stereo not given) and `Cc1nc(-c2ccc(F)cc2)sc1COc1ccc2c(c1)OCC2CC(=O)O` (stereo not given) are within 1.5-fold of each other in EC50: 113 nM for the first, 79 nM for the second.

`Cc1nc(-c2ccccc2)sc1COc1ccc(S(=O)(=O)CC(=O)O)cc1` and `Cc1nc(-c2ccc(F)cc2)sc1COc1ccc(S(=O)(=O)CC(=O)O)cc1` are within 1.5-fold of each other in EC50: 370 nM for the first, 253 nM for the second.

Compared with `Cc1ccc(-c2nc(C)c(COc3ccc4c(c3)OCC4CC(=O)O)s2)cc1` (stereo not given), `COc1ccc(-c2nc(C)c(COc3ccc4c(c3)OCC4CC(=O)O)s2)cc1` (stereo not given) is 1.7-fold higher in EC50: 94 nM for the first, 156 nM for the second. The first is the more potent here.

Going from `[2H]C([2H])(Cc1ccc(OCc2sc(-c3ccccc3)nc2C)cc1)C(=O)O` to `Cc1cc(OCc2sc(-c3ccccc3)nc2C)ccc1OCC(=O)O`, the EC50 rises from 590 nM to over 10000 nM.

`Cc1nc(-c2ccccc2)sc1COc1ccc2c(c1)OCC2CC(=O)O` (stereo not given) gave an EC50 of 102 nM.

molecular target: T2, Peroxisome proliferator-activated receptor delta (Homo sapiens, UniProt Q03181); experiment: Transactivation of GAL4-fused human PPARdelta LBD expressed in HEK293 cells after 18 hrs by luciferase reporter gene assay; format: cell-based
T2 sequence (Q03181 whole entry): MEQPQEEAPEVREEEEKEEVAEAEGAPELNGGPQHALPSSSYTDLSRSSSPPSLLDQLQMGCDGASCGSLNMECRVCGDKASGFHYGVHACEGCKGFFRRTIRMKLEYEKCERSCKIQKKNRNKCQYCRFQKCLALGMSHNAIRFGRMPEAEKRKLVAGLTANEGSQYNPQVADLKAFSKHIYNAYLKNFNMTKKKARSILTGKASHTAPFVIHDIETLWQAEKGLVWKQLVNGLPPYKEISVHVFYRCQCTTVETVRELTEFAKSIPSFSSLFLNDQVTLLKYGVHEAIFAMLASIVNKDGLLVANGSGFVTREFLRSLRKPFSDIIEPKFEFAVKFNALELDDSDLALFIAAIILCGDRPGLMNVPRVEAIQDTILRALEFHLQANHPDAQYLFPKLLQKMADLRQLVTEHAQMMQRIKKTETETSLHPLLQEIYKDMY

`[2H]C([2H])(Cc1ccc(OCc2sc(-c3ccc(F)cc3)nc2C)cc1)C(=O)O` and `[2H]C([2H])(Cc1ccc(OCc2sc(-c3ccc(C(F)(F)F)cc3)nc2C)cc1)C(=O)O` are within 1.5-fold of each other in EC50: 529 nM for the first, 376 nM for the second.

Going from `Cc1cc(OCc2sc(-c3ccc(C(F)(F)F)cc3)nc2C)ccc1OCC(=O)O` to `Cc1ccc(-c2nc(C)c(COc3ccc(OCC(=O)O)c(F)c3)s2)cc1`, the EC50 rises from 315 nM to 564 nM (1.8-fold). The first is the more potent here.

First: Cc1nc(-c2ccccc2)oc1COc1ccc(OCC(=O)O)c(F)c1
Second: Cc1nc(-c2ccccc2)sc1COc1ccc(OCC(=O)O)c(F)c1
The EC50 of the first is 2-fold higher: 2660 nM for the first, 1320 nM for the second. The second is the more potent here.

`Cc1cccc(-c2nc(C)c(COc3ccc(OCC(=O)O)c(F)c3)s2)c1` and `Cc1nc(-c2cccc(F)c2)sc1COc1ccc(OCC(=O)O)c(F)c1` are within 1.5-fold of each other in EC50: 1160 nM for the first, 780 nM for the second.

Compared with `Cc1nc(-c2ccc(C(F)(F)F)cc2)sc1COc1ccc2c(c1)OCC2CC(=O)O` (stereo not given), `Cc1nc(-c2ccc(F)cc2)sc1COc1ccc2c(c1)OCC2CC(=O)O` (stereo not given) is 1.7-fold higher in EC50: 175 nM for the first, 306 nM for the second.

`Cc1nc(-c2ccccc2)sc1COc1ccc(S(=O)(=O)CC(=O)O)cc1` and `Cc1nc(-c2ccc(F)cc2)sc1COc1ccc(S(=O)(=O)CC(=O)O)cc1` cannot be ordered by EC50: over 10000 nM for the first, over 10000 nM for the second.

First: Cc1ccc(-c2nc(C)c(COc3ccc4c(c3)OCC4CC(=O)O)s2)cc1 (stereo not given)
Second: COc1ccc(-c2nc(C)c(COc3ccc4c(c3)OCC4CC(=O)O)s2)cc1 (stereo not given)
The EC50 of the first is 4.2-fold lower: 218 nM for the first, 920 nM for the second.

Compared with `[2H]C([2H])(Cc1ccc(OCc2sc(-c3ccccc3)nc2C)cc1)C(=O)O`, `Cc1cc(OCc2sc(-c3ccccc3)nc2C)ccc1OCC(=O)O` is 1.7-fold higher in EC50: 972 nM for the first, 1650 nM for the second.

`Cc1nc(-c2ccccc2)sc1COc1ccc2c(c1)OCC2CC(=O)O` (stereo not given) showed an EC50 of 863 nM.

molecular target: T1, Free fatty acid receptor 1; experiment: Agonist activity at human FFA1 receptor expressed in CHO cells assessed as activity percentage at 10 uM by Fluo 4-AM dye based FLIPR assay relative to control; format: cell-based; outline: as §1

Compound `Cc1cc(OCc2sc(-c3ccccc3)nc2C)ccc1OCC(=O)O` has an Activity of 13%.
